Measurements reported in ChEMBL document CHEMBL2311527, “Synthesis of cembranoid analogues and evaluation of their potential as quorum sensing inhibitors” (Bioorg Med Chem, 2013).
Calls of active or inactive are those of the source. The calls are words filed in the database; no cut-off is given here.

Each compound was assayed on Chromobacterium violaceum (assay: Inhibition of quorum sensing system in Chromobacterium violaceum ATCC 31532 assessed as inhibition of violacein pigment production at 30 ug/disk after 48 hrs by NCCLS disk diffusion method).
Summary of the method: (§1)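 Sterile 5.2 mm filter-paper disks were loaded with 30.0, 15.0, 7.5, 5.0 and 2.5 per disk from MeOH solutions and air-dried for 1 h. They were placed on trypticase soy agar spread with C. violaceum broth culture (10^6 cfu/mL, 0.5 McFarland) and incubated 48 h at 26 °C. The endpoint was the minimum amount per disk giving a colourless, opaque but viable halo, meaning violacein loss without growth inhibition. Kojic acid and Cu2O served as positive controls.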

Row | SMILES | inhibition
1 | C=C(C)[C@@H]1CC[C@@H](C)C(=O)CC[C@H](C)CC2(O)C[C@@H](C)[C@@H](C1)O2 | inactive
2 | C=C(C)[C@H]1CC/C(C)=C/CCC(C)C(=O)CC/C(COC)=C/[C@@H]1O (stereo not given in full) | inactive
3 | C=C(C)[C@H]1CC/C(C)=C/CC[C@@]2(C)O[C@@H]2CC/C(CO)=C\[C@@H]1O | inactive
4 | CC(=O)OCC12CC[C@H]3O[C@]3(C)CCC3OC3(C)CC[C@H]([C@]3(C)CO3)[C@@H](O)C1O2 (stereo not given in full) | inactive
5 | C=C(C)[C@H]1CC/C(C)=C/C/C=C(/C)[C@H](O)CC/C(COC(C)=O)=C/[C@@H]1O | inactive
6 | C=C(C)[C@@H]1CC[C@@H](C)[C@H](O)CC[C@@H](C)CC2(O)C[C@@H](C)[C@@H](C1)O2 | inactive
7 | C=C(C)[C@H]1CC[C@@](C)(O)[C@H]2CCC(=C)[C@@H](CC/C(CO)=C/[C@@H]1O)O2 | inactive
8 | C=C(C)[C@@H]1C/C=C(\COC(C)=O)CC[C@@H](O)C(=C)CC/C=C(\C)CC1 | inactive
9 | C=C(C)[C@H]1CC/C(C)=C/CC[C@@](C)(Cl)[C@H](O)CC/C(COC(C)=O)=C\[C@@H]1OC(C)=O | inactive
10 | C=C(C)[C@@H]1C/C=C(\COC(C)=O)CC[C@@H](O)/C(C)=C\C/C=C(\C)CC1 | inactive
11 | C=C(C)[C@H]1CC/C(C)=C/CC[C@]2(C)O[C@H]1/C=C(\COC(C)=O)CC[C@H]2O | inactive
12 | C=C(C)[C@H]1CC/C(C)=C/CC[C@@]2(C)O[C@@H]2CCC(C=O)=CC1=O | inactive
13 | C=C(C)[C@@H]1C/C=C(\COC(C)=O)CC[C@@H](O)[C@](C)(Cl)CC/C=C(\C)CC1 | inactive
14 | C=C(C)[C@H]1CC/C(C)=C/CC[C@@](C)(O)[C@@H]2CC/C(=C/[C@@H]1O)CO2 | inactive
15 | C=C(C)[C@H]1CC[C@@](C)(I)[C@H]2CC[C@@](C)(O2)[C@@H](I)CC/C(COC(C)=O)=C/[C@@H]1O | inactive
16 | C=C(C)[C@H]1CC/C(C)=C/CC[C@@]2(C)O[C@@H]2CC/C(COC(C)=O)=C\[C@@H]1OC(C)=O | inactive
17 | C=C(C)[C@H]1CC/C(C)=C/CC[C@@](C)(O)[C@H](O)CC/C(CO)=C/[C@@H]1O | inactive
18 | C=C(C)[C@H]1CC/C(C)=C/CC[C@@]2(C)O[C@@H]2CC/C(COC(C)=O)=C\[C@@H]1O | inactive
19 | C=C(C)[C@@H]1C/C=C(/COC(C)=O)CC[C@H]2O[C@]2(C)CC/C=C(\C)CC1 | inactive
20 | C=C(C)[C@H]1CC/C(C)=C/CC[C@@]2(C)O[C@@H]2CC/C(C=O)=C/[C@@H]1O | inactive
21 | C=C(C)[C@@H]1CC[C@@H](C)[C@H](O)CC[C@@H](C)CC(=O)C[C@@H](C)[C@H](O)C1 | inactive
22 | C=C(C)[C@@H]1CC[C@@H](C)C(=O)CC[C@H](C)CC(=O)C[C@@H](C)[C@H](O)C1 | inactive

The compounds below were run on Chromobacterium violaceum (assay: Inhibition of quorum sensing system in Chromobacterium violaceum ATCC 31532 assessed as inhibition of violacein pigment production measured per disk after 48 hrs by NCCLS disk diffusion method).
Summary of the method: as §1

Row | SMILES | INH
23 | C=C(C)[C@@H]1CC[C@@H](C)[C@H](OC(C)=O)CC[C@@H](C)CC(=O)C[C@@H](C)[C@H](OC(C)=O)C1 | 15 µg
24 | C=C(C)[C@@H]1CC[C@@H](C)[C@H](O)CC[C@H](C)CC(=O)C[C@@H](C)[C@H](O)C1 | 7.5 µg
25 | C=C(C)[C@H]1CC/C(C)=C/CCC(C)(C=O)CC/C(COC(C)=O)=C/[C@@H]1O (stereo not given in full) | 7.5 µg
26 | C=C(C)[C@H]1CC/C(C)=C/C/C=C(\C)[C@H](O)CC/C(COC(C)=O)=C\[C@@H]1OC(C)=O | 2.5 µg
27 | C=C1CC/C=C(\C)CC[C@H](C(=C)C)[C@@H](OC(C)=O)/C=C(/COC(C)=O)CC[C@H]1O | 7.5 µg
28 | C=C(C)[C@H]1CC/C(C)=C/CC[C@@](C)(Cl)[C@H](O)CC/C(COC(C)=O)=C/[C@@H]1O | 7.5 µg
29 | O=c1cc(CO)occ1O | 90 µg
30 | C=C(C)[C@H]1CC/C(C)=C/CC[C@@]2(C)O[C@H]1/C=C(\CO)CC[C@H]2O | 30 µg
31 | C=C(C)[C@@H]1CC[C@@H](C)[C@H](O)CC[C@H](C)CC2(O)C[C@@H](C)[C@@H](C1)O2 | 7.5 µg
32 | C=C1CC/C=C(\C)CC[C@H](C(=C)C)[C@@H](O)/C=C(\COC(C)=O)CC[C@H]1O | 7.5 µg
33 | C=C(C)[C@H]1CC/C(C)=C/C/C=C(/C)[C@@H](O)CC/C(COC(C)=O)=C\[C@@H]1OC(C)=O | 7.5 µg
34 | C=C(C)[C@@H]1CC[C@@H](C)[C@H](OC(C)=O)CC[C@H](C)CC(=O)C[C@@H](C)[C@H](OC(C)=O)C1 | 30 µg
35 | C=C(C)[C@H]1CC/C(C)=C/CC[C@](C)(O)[C@H](O)CC/C(COC(C)=O)=C/[C@@H]1O | 7.5 µg
36 | C=C(C)[C@H]1C[C@H](O)/C(C)=C/CC[C@@]2(C)O[C@@H]2CC/C(COC(C)=O)=C/[C@@H]1O | 30 µg
37 | C=C(C)[C@H]1CC/C(C)=C/CC[C@@](C)(Cl)[C@H](O)CC/C(CO)=C/[C@@H]1O | 30 µg
38 | C=C(C)[C@@H]1CC[C@@H](C)C(=O)CC[C@H](C)CC(=O)C[C@@H](C)[C@H](OC(C)=O)C1 | 7.5 µg

What follows are compounds tested on Chromobacterium violaceum (assay: Antibacterial activity against Chromobacterium violaceum ATCC 31532 assessed as growth inhibition at 2.5 to 30 ug/disk after 48 hrs by NCCLS disk diffusion method).
Format: functional, organism-based

Row | SMILES | growth inhibition (GI)
39 | C=C(C)[C@@H]1CC[C@@H](C)[C@H](O)CC[C@H](C)CC2(O)C[C@@H](C)[C@@H](C1)O2 | inactive
40 | C=C(C)[C@@H]1CC[C@@H](C)[C@H](OC(C)=O)CC[C@H](C)CC(=O)C[C@@H](C)[C@H](OC(C)=O)C1 | inactive
